From ChEMBL document CHEMBL4002615, “Investigation of piperazine benzamides as human β3 adrenergic receptor agonists for the treatment of overactive bladder” (Bioorg Med Chem Lett, 2017)

Key:
[1] = biological target: Sodium-dependent serotonin transporter (Homo sapiens, UniProt P31645); test: Inhibition of SERT (unknown origin)
[2] = Plasma clearance in rat at 1 mg/kg, iv or 2 mg/kg, po; type: ADME, organism-based
Rattus norvegicus [3] = test: Total dose normalized AUC in rat 2 mg/kg, po; type: ADME, organism-based; settings: in vivo
[4] = Volume of distribution in rat at 1 mg/kg, iv or 2 mg/kg, po; type: ADME, organism-based; settings: in vivo
[5] = biological target: T1, Beta-3 adrenergic receptor (Homo sapiens, UniProt P13945); test: Agonist activity at human beta3 adrenergic receptor relative to R-(-)-isoproterenol
Target sequence in this assay (P13945 whole entry, looked up): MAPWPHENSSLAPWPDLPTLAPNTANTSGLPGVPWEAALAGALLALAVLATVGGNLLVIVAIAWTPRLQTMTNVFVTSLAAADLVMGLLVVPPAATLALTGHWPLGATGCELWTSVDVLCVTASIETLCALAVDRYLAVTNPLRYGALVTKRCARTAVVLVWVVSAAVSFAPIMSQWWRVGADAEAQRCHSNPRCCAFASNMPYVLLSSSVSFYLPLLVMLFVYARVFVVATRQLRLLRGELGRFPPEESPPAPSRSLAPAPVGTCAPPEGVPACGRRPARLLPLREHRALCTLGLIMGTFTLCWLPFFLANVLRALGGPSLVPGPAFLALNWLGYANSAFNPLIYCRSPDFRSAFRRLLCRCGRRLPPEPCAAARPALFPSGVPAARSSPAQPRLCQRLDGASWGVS

[6] = biological target: Sodium-dependent noradrenaline transporter (Homo sapiens, UniProt P23975); test: Inhibition of NET (unknown origin) expressed in HEK293 cells assessed as reduction in norepinephrine reuptake; type: cell-based
[7] = biological target: T1, Beta-3 adrenergic receptor; test: Agonist activity at human beta3 adrenergic receptor
In short: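 Human β3 receptor agonist EC50 given as the mean of at least two experiments.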
Target sequence in this assay (P13945 whole entry): as the sequence (P13945 whole entry, looked up) above

[8] = biological target: Beta-2 adrenergic receptor (Homo sapiens, UniProt P07550); test: Activity at human beta2 adrenergic receptor
[9] = Half life in rat at 1 mg/kg, iv or 2 mg/kg, po; type: ADME, organism-based; settings: in vivo
[10] = biological target: Sodium channel protein type 5 subunit alpha (Homo sapiens, UniProt Q14524); test: Inhibition of human Nav1.5 by electrophysiology method
[11] = biological target: Beta-1 adrenergic receptor (Homo sapiens, UniProt P08588); test: Activity at human beta1 adrenergic receptor
[12] = Oral bioavailability in rat 2 mg/kg; type: ADME, organism-based; settings: in vivo
[13] = biological target: Voltage-gated inwardly rectifying potassium channel KCNH2 (Homo sapiens, UniProt Q12809); test: Inhibition of human ERG
[14] = Volume of distribution in rat at 0.5 mg/kg, iv administered as cassette dose or 2 mg/kg, po; type: ADME, organism-based; settings: in vivo
[15] = Half life in rat at 0.5 mg/kg, iv administered as cassette dose or 2 mg/kg, po; type: ADME, organism-based; settings: in vivo
[16] = Plasma clearance in rat at 0.5 mg/kg, iv administered as cassette dose or 2 mg/kg, po; type: ADME, organism-based
[17] = Induction of phospholipidosis in human HepG2 cells; type: cell-based; settings: read-out: A50
Canis familiaris [18] = test: Total dose normalized AUC in dog at 2 mg/kg, po; type: ADME, organism-based, Canis lupus familiaris; settings: in vivo
[19] = Oral bioavailability in dog at 2 mg/kg; type: ADME, organism-based, Canis lupus familiaris; settings: in vivo
[20] = Unbound fraction in dog at 0.5 mg/kg, iv or 2 mg/kg, po; type: ADME, organism-based, Canis lupus familiaris; settings: in vivo
[21] = Volume of distribution in dog at 0.5 mg/kg, iv or 2 mg/kg, po; type: ADME, organism-based, Canis lupus familiaris; settings: in vivo
Rattus norvegicus [22] = test: Unbound clearance in rat at 1 mg/kg, iv or 2 mg/kg, po; type: ADME, organism-based; settings: in vivo
Canis familiaris [23] = test: Unbound clearance in dog at 0.5 mg/kg, iv or 2 mg/kg, po; type: ADME, organism-based, Canis lupus familiaris; settings: in vivo
[24] = Unbound fraction in rat at 1 mg/kg, iv or 2 mg/kg, po; type: ADME, organism-based; settings: in vivo
Rattus norvegicus [25] = test: Unbound dose normalized AUC in rat 2 mg/kg, po; type: ADME, organism-based; settings: in vivo
[26] = Plasma clearance in dog at 0.5 mg/kg, iv or 2 mg/kg, po; type: ADME, organism-based, Canis lupus familiaris
Canis familiaris [27] = test: Unbound dose normalized AUC in dog at 2 mg/kg, po; type: ADME, organism-based, Canis lupus familiaris; settings: in vivo
[28] = Half life in dog at 0.5 mg/kg, iv or 2 mg/kg, po; type: ADME, organism-based, Canis lupus familiaris; settings: in vivo
[29] = Plasma clearance in rhesus monkey at 0.5 mg/kg, iv or 2 mg/kg, po; type: ADME, organism-based, Macaca mulatta
[30] = Oral bioavailability in rhesus monkey at 2 mg/kg; type: ADME, organism-based, Macaca mulatta; settings: in vivo
Rhesus monkey [31] = test: Unbound clearance in rhesus monkey at 0.5 mg/kg, iv or 2 mg/kg, po; type: ADME, organism-based, Macaca mulatta; settings: in vivo
Rhesus monkey [32] = test: Unbound dose normalized AUC in rhesus monkey at 2 mg/kg, po; type: ADME, organism-based, Macaca mulatta; settings: in vivo
[33] = Volume of distribution in rhesus monkey at 0.5 mg/kg, iv or 2 mg/kg, po; type: ADME, organism-based, Macaca mulatta; settings: in vivo
[34] = Half life in rhesus monkey at 0.5 mg/kg, iv or 2 mg/kg, po; type: ADME, organism-based, Macaca mulatta; settings: in vivo
[35] = Unbound fraction in rhesus monkey at 0.5 mg/kg, iv or 2 mg/kg, po; type: ADME, organism-based, Macaca mulatta; settings: in vivo
Rhesus monkey [36] = test: Total dose normalized AUC in rhesus monkey at 2 mg/kg, po; type: ADME, organism-based, Macaca mulatta; settings: in vivo

Sequence of Sodium-dependent serotonin transporter (P31645 whole entry): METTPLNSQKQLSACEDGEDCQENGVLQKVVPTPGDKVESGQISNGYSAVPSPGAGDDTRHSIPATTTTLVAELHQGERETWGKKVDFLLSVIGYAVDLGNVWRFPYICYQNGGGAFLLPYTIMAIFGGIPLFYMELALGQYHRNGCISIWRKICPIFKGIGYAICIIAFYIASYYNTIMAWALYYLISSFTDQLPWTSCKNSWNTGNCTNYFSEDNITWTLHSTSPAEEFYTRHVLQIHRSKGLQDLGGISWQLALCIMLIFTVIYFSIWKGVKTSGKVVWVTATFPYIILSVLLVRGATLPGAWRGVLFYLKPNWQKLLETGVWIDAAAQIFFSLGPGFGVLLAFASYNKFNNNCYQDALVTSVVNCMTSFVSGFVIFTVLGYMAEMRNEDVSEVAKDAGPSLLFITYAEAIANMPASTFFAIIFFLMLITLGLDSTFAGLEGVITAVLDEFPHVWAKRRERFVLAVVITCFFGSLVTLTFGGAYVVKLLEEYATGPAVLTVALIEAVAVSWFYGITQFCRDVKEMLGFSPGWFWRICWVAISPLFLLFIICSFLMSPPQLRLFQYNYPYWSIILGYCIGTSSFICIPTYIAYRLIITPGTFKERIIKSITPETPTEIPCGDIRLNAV
Sequence of Sodium-dependent noradrenaline transporter (P23975 whole entry): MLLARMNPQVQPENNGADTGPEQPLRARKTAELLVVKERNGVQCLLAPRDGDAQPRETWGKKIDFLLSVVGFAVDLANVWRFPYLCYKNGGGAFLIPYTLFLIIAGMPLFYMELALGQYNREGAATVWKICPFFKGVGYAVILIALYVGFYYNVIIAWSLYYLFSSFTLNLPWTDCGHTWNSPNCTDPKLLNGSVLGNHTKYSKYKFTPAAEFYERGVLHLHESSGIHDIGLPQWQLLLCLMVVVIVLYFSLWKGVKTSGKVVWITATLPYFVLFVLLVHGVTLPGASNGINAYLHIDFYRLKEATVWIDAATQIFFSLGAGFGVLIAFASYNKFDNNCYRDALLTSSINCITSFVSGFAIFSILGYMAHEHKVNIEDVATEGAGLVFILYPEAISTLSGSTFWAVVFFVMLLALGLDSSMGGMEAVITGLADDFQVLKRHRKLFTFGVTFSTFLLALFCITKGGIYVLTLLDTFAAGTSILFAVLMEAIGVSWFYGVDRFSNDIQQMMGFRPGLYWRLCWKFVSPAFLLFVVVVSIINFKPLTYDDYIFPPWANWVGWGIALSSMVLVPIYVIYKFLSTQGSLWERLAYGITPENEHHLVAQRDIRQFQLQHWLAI
Sequence of Sodium channel protein type 5 subunit alpha (Q14524 whole entry): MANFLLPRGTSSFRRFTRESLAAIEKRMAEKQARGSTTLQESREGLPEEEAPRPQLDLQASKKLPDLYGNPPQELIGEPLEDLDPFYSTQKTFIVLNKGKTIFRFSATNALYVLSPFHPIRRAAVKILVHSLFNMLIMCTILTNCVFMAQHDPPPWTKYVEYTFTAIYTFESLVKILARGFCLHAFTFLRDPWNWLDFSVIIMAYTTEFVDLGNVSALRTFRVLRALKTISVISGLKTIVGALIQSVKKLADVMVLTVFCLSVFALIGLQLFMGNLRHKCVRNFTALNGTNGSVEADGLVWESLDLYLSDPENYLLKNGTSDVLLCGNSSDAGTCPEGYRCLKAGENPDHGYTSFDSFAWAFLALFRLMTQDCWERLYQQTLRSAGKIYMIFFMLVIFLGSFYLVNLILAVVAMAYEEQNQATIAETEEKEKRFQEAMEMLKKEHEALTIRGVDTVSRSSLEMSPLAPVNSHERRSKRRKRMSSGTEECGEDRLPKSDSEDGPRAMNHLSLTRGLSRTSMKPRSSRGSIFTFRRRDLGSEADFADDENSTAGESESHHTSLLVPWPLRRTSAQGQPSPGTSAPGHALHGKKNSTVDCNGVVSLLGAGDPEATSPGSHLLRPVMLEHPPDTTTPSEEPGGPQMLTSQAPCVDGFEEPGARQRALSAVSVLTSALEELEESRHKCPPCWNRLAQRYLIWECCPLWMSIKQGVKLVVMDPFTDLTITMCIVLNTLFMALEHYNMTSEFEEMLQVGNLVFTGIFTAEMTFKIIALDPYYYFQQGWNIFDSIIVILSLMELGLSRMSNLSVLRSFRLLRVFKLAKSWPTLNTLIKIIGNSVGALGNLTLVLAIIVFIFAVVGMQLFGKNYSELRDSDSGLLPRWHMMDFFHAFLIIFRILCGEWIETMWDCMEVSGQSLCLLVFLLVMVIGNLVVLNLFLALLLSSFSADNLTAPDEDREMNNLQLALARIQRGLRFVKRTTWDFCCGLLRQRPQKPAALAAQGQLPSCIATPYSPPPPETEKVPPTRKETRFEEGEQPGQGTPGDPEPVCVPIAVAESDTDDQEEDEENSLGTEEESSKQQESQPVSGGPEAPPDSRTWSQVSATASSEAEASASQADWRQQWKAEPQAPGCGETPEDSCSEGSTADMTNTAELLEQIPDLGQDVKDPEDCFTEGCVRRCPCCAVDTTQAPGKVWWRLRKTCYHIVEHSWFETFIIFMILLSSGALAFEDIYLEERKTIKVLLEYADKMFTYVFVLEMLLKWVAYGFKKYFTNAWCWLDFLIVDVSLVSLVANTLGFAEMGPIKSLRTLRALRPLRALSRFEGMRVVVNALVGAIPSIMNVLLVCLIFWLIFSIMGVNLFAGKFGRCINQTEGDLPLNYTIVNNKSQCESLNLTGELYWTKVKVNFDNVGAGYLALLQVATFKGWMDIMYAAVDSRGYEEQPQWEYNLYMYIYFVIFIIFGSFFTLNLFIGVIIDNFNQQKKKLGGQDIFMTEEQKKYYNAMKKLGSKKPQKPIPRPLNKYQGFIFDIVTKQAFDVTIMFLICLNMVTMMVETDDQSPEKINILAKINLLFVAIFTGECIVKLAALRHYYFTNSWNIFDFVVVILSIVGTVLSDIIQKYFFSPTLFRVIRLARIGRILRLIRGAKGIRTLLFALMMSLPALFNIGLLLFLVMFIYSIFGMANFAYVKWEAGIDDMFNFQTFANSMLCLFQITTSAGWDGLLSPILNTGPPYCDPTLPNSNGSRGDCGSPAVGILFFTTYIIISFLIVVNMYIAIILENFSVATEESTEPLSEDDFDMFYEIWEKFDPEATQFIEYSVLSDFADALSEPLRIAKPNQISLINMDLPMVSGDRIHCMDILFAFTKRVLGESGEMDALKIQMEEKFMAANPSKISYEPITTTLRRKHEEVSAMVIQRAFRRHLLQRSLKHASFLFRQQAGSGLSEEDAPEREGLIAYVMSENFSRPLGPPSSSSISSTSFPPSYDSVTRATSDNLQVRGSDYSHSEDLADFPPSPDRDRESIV
Sequence of Beta-2 adrenergic receptor (P07550 whole entry): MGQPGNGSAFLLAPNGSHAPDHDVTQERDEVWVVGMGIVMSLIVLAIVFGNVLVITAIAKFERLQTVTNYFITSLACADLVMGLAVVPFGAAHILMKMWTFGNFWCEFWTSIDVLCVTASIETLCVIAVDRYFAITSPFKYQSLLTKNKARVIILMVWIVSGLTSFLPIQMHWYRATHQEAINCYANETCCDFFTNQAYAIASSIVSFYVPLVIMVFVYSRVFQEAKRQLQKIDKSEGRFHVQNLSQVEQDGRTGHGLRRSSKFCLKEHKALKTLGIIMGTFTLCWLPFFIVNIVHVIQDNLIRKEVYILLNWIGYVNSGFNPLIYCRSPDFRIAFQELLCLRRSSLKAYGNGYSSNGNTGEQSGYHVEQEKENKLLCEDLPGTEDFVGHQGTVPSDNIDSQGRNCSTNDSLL
Sequence of Beta-1 adrenergic receptor (P08588 whole entry): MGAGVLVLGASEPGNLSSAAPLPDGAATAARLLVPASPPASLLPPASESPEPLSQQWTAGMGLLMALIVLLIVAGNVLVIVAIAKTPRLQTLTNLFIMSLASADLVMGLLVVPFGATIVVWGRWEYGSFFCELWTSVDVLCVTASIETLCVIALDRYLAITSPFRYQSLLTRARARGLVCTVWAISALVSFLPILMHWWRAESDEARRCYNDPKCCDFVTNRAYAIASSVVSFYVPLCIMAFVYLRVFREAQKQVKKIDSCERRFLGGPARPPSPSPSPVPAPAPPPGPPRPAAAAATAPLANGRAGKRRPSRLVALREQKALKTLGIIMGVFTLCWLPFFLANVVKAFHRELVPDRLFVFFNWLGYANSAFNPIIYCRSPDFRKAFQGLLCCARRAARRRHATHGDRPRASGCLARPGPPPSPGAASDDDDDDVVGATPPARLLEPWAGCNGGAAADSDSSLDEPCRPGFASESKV

IC50 [1] [µM]	clearance [2] [mL/min/kg]	AUC/dose (Rattus norvegicus [3]) [µM·h/mg/kg]	Vd [4] [L/kg]	Emax [5] [%]	EC50 [6] [µM]	EC50 [7] [µM]	IC50 [8] [µM]	half-life [9] [h]	IC50 [11] [µM]	bioavailability [12] [%]	AUC/dose (Canis familiaris [18]) [µM·h/mg/kg]	bioavailability [19] [%]	fraction unbound [20]	Vd [21] [L/kg]	CL free (Rattus norvegicus [22]) [mL/min/kg]	CL free (Canis familiaris [23]) [mL/min/kg]	Structure (SMILES)	IC50 [10] [µM]	IC50 [13] [µM]	AC50 [17] [µM]	further results
> 10	111	0.29	57	108	0.026	0.0029	> 20	7.3	> 20	< 1							O=C(c1ccc(C[C@@H]2CC[C@H]([C@H](O)c3ccccc3)N2)cc1)N1CCN(Cc2ncn(CC(F)F)n2)CC1	> 30			
8.79				99	0.251	0.00032	> 20		> 20								Cc1noc(-c2cccc(CN3CCN(C(=O)c4ccc(C[C@@H]5CC[C@H]([C@H](O)c6ccccc6)N5)cc4)CC3)n2)n1	> 30	> 60		Vd [14]: 19 L/kg; half-life [15]: 1.8 h; clearance [16]: 181 mL/min/kg
> 10	102	0.05	21	101	0.827	0.0015	> 20	2.6	> 20	16	0.29	20	0.65	13	182	34	O=C(c1ccc(C[C@@H]2CC[C@H]([C@H](O)c3ccccc3)N2)cc1)N1CCN(Cc2nnn(CC(F)F)n2)CC1	> 30		> 100	fraction unbound [24]: 0.56; fAUC/dose (Rattus norvegicus [25]): 0.03 µM·h/mg/kg; clearance [26]: 22 mL/min/kg; fAUC/dose (Canis familiaris [27]): 0.19 µM·h/mg/kg; half-life [28]: 8.5 h
> 10	105	0.3	38	113	0.065	0.0016	> 20	5.4	> 20	< 1							O=C(c1ccc(C[C@@H]2CC[C@H]([C@H](O)c3ccccc3)N2)cc1)N1CCN(Cc2ncn(CC(F)(F)F)n2)CC1	> 30	> 60		
> 10	71	0.35	19	87 to 88	0.339		> 20	2.6	> 20	71	1.3	27	0.48	6.4	148	17	O=C(c1ccc(C[C@@H]2CC[C@H]([C@H](O)c3ccccc3)N2)cc1)N1CCN(Cc2ccccn2)CC1	> 30		54	clearance [29]: 18 mL/min/kg; bioavailability [30]: 16%; CL free (Rhesus monkey [31]): 43 mL/min/kg; fAUC/dose (Rhesus monkey [32]): 0.14 µM·h/mg/kg; Vd [33]: 11 L/kg; fraction unbound [24]: 0.48; fAUC/dose (Rattus norvegicus [25]): 0.17 µM·h/mg/kg; clearance [26]: 7.9 mL/min/kg; fAUC/dose (Canis familiaris [27]): 0.62 µM·h/mg/kg; half-life [34]: 5.8 h; fraction unbound [35]: 0.42; half-life [28]: 12 h; AUC/dose (Rhesus monkey [36]): 0.34 µM·h/mg/kg
